Assay results reported in ChEMBL document CHEMBL1133430, “8-Methylureido-4,5-dihydro-4-oxo-10H-imidazo[1,2-a]indeno[1,2-e]pyrazines: highly potent in vivo AMPA antagonists” (Bioorg Med Chem Lett, 2000).
pIC50: −log10 of the molar value.

What was measured:
[1] = molecular target: Glutamate receptor ionotropic, AMPA (Rattus norvegicus, UniProt P19490+P19491+P19492+P19493); test: The compound was tested for its affinity for Ionotropic glutamate receptor AMPA in in vitro binding assay on rat cortical membrane preparations using [3H]AMPA as ligand
Glutamate NMDA receptor = test: In vitro affinity for N-methyl-D-aspartate glutamate receptor 1 using [3H]5,7-dichlorokynurenate([3H]-DCKA) as ligand; format: protein-complex assay
Summary of the method: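 Competition binding on rat cerebral cortex membranes at the NMDA receptor glycine site. IC50 is the mean of at least three determinations, each using at least three test concentrations run in triplicate.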

Mus musculus [2] = test: Tested in vivo as the dose which protected 50% of the animals from a tonic convulsion (six male CDI mice/dose of compound) after intraperitoneal administration in MES test; format: functional
Summary of the method: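 Maximal electroshock (MES) convulsions in male CD1 mice. Compound given ip in 1% Tween-80 in water, 30 min before challenge. Six mice per dose, at least three doses plus a vehicle-alone group. ED50 (mg/kg) is the dose protecting 50% of animals from tonic convulsion.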

Rattus norvegicus = species on record: Rattus norvegicus; test: The compound was tested for its inhibition of currents generated by 50 uM Kainate in Xenopus oocytes injected with rat brain mRNA; format: functional
Summary of the method: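 Xenopus oocytes injected with rat brain mRNA; AMPA receptor currents evoked by a submaximal kainate concentration, recorded electrophysiologically. Drug stocks in water or DMSO, diluted into recording medium. IC50 obtained by nonlinear least-squares fit to a sigmoidal equation.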

Mus musculus [3] = test: Tested in vivo as the dose which protected 50% of the animals from a tonic convulsion (six male CDI mice/dose of compound) after intravenous administration in MES test; format: functional
Summary of the method: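 Maximal electroshock (MES) convulsions in male CD1 mice. Compound given iv in saline, 5 min before challenge. Six mice per dose, at least three doses plus a vehicle-alone group. ED50 (mg/kg) is the dose protecting 50% of animals from tonic convulsion.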

Mus musculus [4] = test: Tested in vivo as the dose which protected 50% of the animals from a tonic convulsion (six male CDI mice/dose of compound) after intraperitoneal administration in DBA test; format: functional
Summary of the method: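 Audiogenic seizure test in DBA/2 mice. Compound given ip in 1% Tween-80 in water, 30 min before the sound challenge. Six mice per dose, three doses plus a vehicle-treated group.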

Mus musculus [5] = test: Tested in vivo as the dose which protected 50% of the animals from a tonic convulsion (six male CDI mice/dose of compound) after subcutaneous administration in MES test; format: functional; details: sc
Summary of the method: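 Maximal electroshock (MES) convulsions in male CD1 mice. Compound given sc in 1% Tween-80 in water, 30 min before challenge. Six mice per dose, at least three doses plus a vehicle-alone group. ED50 (mg/kg) is the dose protecting 50% of animals from tonic convulsion.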

[6] = Mus musculus, ip, read-out: ED50

| Compound | pIC50 [1] | pIC50 (Glutamate NMDA receptor) | also measured |
| --- | --- | --- | --- |
| Cc1ccc2c(c1)-c1nc(O)c3nccn3c1C2 | < 4.00 | 5.68 |  |
| O=C(Nc1ccccc1)Nc1ccc2c(c1)Cc1c-2nc(O)c2nccn12 | 6.21 | < 4.00 |  |
| CC(=O)Nc1ccc2c(c1)Cc1c-2nc(O)c2nccn12 | 5.49 | 5.00 |  |
| Nc1ccc2c(c1)Cc1c-2nc(O)c2nccn12 | 5.25 | 4.66 |  |
| Cc1ccc2c(c1)Cc1c-2nc(O)c2nccn12 | 4.52 | < 4.00 |  |
| O=C(NCc1ccccc1)Nc1ccc2c(c1)Cc1c-2nc(O)c2nccn12 | 6.96 | 4.00 |  |
| O=C(Nc1ccc2c(c1)Cc1c-2nc(O)c2nccn12)c1ccccc1 | 6.35 | < 4.00 |  |
| CNC(=O)Nc1cccc2c1Cc1c-2nc(O)c2nccn12 | 6.52 | 5.64 |  |
| Oc1nc2c(n3ccnc13)Cc1c(Cl)cccc1-2 | 4.77 | 4.00 |  |
| Oc1nc2c(n3ccnc13)Cc1c(F)cccc1-2 | 6.05 | 4.00 |  |
| CNC(=O)Nc1ccc2c(c1)Cc1c-2nc(O)c2nccn12 | 7.74 | 4.00 |  |
| CCOC(=O)Nc1ccc2c(c1)Cc1c-2nc(O)c2nccn12 | 6.17 | 5.08 |  |
| Oc1nc2c(n3ccnc13)Cc1ccc(F)cc1-2 | 6.01 | 6.00 |  |
| Oc1nc2c(n3ccnc13)Cc1cc(-n3ccnc3)ccc1-2 | 4.00 | < 4.00 |  |
| COc1ccc2c(c1)Cc1c-2nc(O)c2nccn12 | 5.48 | 5.28 |  |
| Oc1nc2c(n3ccnc13)Cc1cc(F)ccc1-2 | 6.60 | 5.11 |  |

| Compound | pIC50 [1] | pIC50 (Glutamate NMDA receptor) | also measured |
| --- | --- | --- | --- |
| O=S(=O)(O)c1ccc2c(c1)Cc1c-2nc(O)c2nccn12 | 4.52 | < 4.00 |  |
| Oc1nc2c(n3ccnc13)Cc1ccccc1-2 |  |  | ED50 (Mus musculus [2]; ip): 62 mg/kg; Kb (Rattus norvegicus; Rattus norvegicus): 1.8 nM |
| CN(C)C(=O)Nc1ccc2c(c1)Cc1c-2nc(O)c2nccn12 | 7.43 | 4.00 |  |
| Oc1nc2c(n3ccnc13)Cc1cc(Br)ccc1-2 | 5.70 | < 4.00 |  |
| O=C(NCCc1ccccc1)Nc1ccc2c(c1)Cc1c-2nc(O)c2nccn12 | 6.89 | < 4.00 |  |
| CNC(=O)Nc1ccc2c(c1)/c(=C/C(=O)O)c1c2nc(O)c2nccn21 | 7.72 | 4.00 | ED50 (Mus musculus [2]; [6]): 11 mg/kg; pIC50 (Rattus norvegicus; Rattus norvegicus): 8.52; ED50 (Mus musculus [3]): 5.6 mg/kg; ED50 (Mus musculus [4]; [6]): 1.6 mg/kg |
| Oc1nc2c(n3ccnc13)Cc1ccc(Cl)cc1-2 | 5.52 | 6.74 |  |
| CCNC(=O)Nc1ccc2c(c1)Cc1c-2nc(O)c2nccn12 | 7.07 | 5.00 |  |
| Oc1nc2c(n3ccnc13)Cc1cc(Cl)ccc1-2 | 4.80 | < 4.00 |  |
| NC(=O)Nc1ccc2c(c1)Cc1c-2nc(O)c2nccn12 | 5.90 | < 4.00 |  |
| O=C(Cc1ccccc1)Nc1ccc2c(c1)Cc1c-2nc(O)c2nccn12 | 6.74 | 4.00 |  |
| CNC(=O)Nc1ccc2c(c1)C(CC(=O)O)c1c-2nc(O)c2nccn12 (racemic) | 8.10 | 4.85 | ED50 (Mus musculus [2]): 1.8 mg/kg; ED50 (Mus musculus [5]): 2 mg/kg; pIC50 (Rattus norvegicus): 7.70; ED50 (Mus musculus [3]): 1 mg/kg; ED50 (Mus musculus [4]): 0.6 mg/kg |
| CNC(=O)Nc1ccc2c(c1)C(CC(=O)O)c1c-2nc(O)c2nccn12 (single isomer, unassigned; (+)) | 8.40 | 5.00 | ED50 (Mus musculus [2]): 1 mg/kg; pIC50 (Rattus norvegicus): 8.70; ED50 (Mus musculus [4]): 0.9 mg/kg |
| CNC(=O)Nc1ccc2c(c1)C(CC(=O)O)c1c-2nc(O)c2nccn12 (stereo in doubt; (-)-3) | 7.41 |  | ED50 (Mus musculus [2]): 7 mg/kg; pIC50 (Rattus norvegicus): 8.17; ED50 (Mus musculus [4]): 4.4 mg/kg |
| O=c1[nH]c2cc(-n3ccnc3)c([N+](=O)[O-])cc2[nH]c1=O [YM-90K] |  |  | ED50 (Mus musculus [2]; ip): 12 mg/kg; pIC50 (Rattus norvegicus; Rattus norvegicus): 6.59; ED50 (Mus musculus [3]): 12 mg/kg; ED50 (Mus musculus [4]; ip): 15 mg/kg |
